Published values pooled from the literature.
Compare with care: the assays were run in different laboratories.
Target: Serine/threonine-protein kinase WNK1 (WNK1, Homo sapiens, UniProt Q9H4A3)

| SMILES | observed | mode | method | concentration | quantity | value |
| --- | --- | --- | --- | --- | --- | --- |
| COc1cc(Nc2cnc(C#N)c(O[C@H](C)CN(C)C)n2)ncc1-c1cnn(C)c1 | enzyme activity | inhibitor | radiometric | 1 µM | remaining activity | 95% |
| CN([C@@H]1CCc2c(CC(=O)O)c3cc(S(C)(=O)=O)ccc3n2C1)S(=O)(=O)c1ccc(F)cc1 | cell-free assay | – | competition with immobilised ligand | 1 µM | remaining binding | 95% |
| Cn1cncc1C1=CN(c2ncnc3[nH]cnc23)CCS1 | enzyme activity | inhibitor | radiometric | 2 µM | inhibition | 10.7% |
| CN(c1nccc(-c2cnn3ncccc23)n1)C1CC1 | binding | – | – | 1 µM | remaining binding | 100% |
| O=C(Nc1cnn(-c2csc(C(=O)NC3COC3)c2)c1)Nc1ccccc1Cl | enzyme activity | inhibitor | – | 5 µM | remaining activity | 99.7% |
| CN(c1ccnc(CNc2nc(Nc3ccc4c(c3)CC(=O)N4)ncc2C(F)(F)F)n1)S(C)(=O)=O | cell-free assay | – | competition with immobilised ligand | 1 µM | remaining binding | 87% |
| COc1cc(/C=C/C(=O)CC(=O)/C=C/c2ccc(O)c(OC)c2)ccc1O | enzyme activity | inhibitor | – | 1 µM | activity vs control | 98% |
| FC(F)(F)Oc1cccc(-c2cnc3ccc(-c4ccncc4)nn23)c1 | enzyme activity | inhibitor | radiometric | 5 µM | activity vs control | 99% |
| CS(=O)(=O)Nc1cccc(-c2csc(NC(=O)CSc3nc4nccnc4c(=O)n3CCc3ccccc3)n2)c1 | enzyme activity | inhibitor | – | 10 µM | inhibition | -3% |
| CO[C@@H](C)c1c(Nc2ccc([C@H](N(C)C(=O)C3CCS(=O)(=O)CC3)C(F)(F)F)cc2)cnc2cc(Cl)nn12 | cell-free assay | – | competition with immobilised ligand | 1 µM | remaining binding | 100% |
| CC(C)(C)c1nc2c(s1)c1nc(N)ncc1c1ccc(NS(=O)(=O)c3c(F)cccc3F)c(F)c12 | enzyme activity | inhibitor | radiometric | 1 µM | remaining activity | 103% |
| C[C@@H]1CN(c2cc(-c3n[nH]c4ccc(OC5(C)CC5)cc34)ncn2)C[C@H](C)O1 | cell-free assay | – | competition with immobilised ligand | 0.1 µM | remaining binding | 89% |
| CN1CC(Oc2cnc(C#N)cc2-c2ccn3nc(NC(=O)C4CC4)cc3c2)C1 | enzyme activity | inhibitor | – | 1 µM | inhibition | 17% |
| O=C(Nc1cnn(-c2csc(C(=O)NC3COC3)c2)c1)Nc1c(F)cccc1Cl | enzyme activity | inhibitor | – | 5 µM | remaining activity | 93.3% |
| COc1cc(Cl)c(C(=O)N[C@@H](CN[C@H]2CC[C@@H](N)CC2)Cc2ccc(C#N)cc2)cc1-c1ccc(CN[C@H](C)c2ccc(C)cc2)o1 | enzyme activity | inhibitor | – | 1 µM | remaining activity | 109% |
| N[C@@H]1CCN(c2nccc(-c3cnn4ncccc34)n2)C1 | binding | – | – | 1 µM | remaining binding | 100% |
